Article PMC4363178 (Biochemical and biophysical research communications, 2015)
Peptide text beside a SMILES is read from it.

Tests used:
[1] = molecular target: T1, PDZ1 of mouse ZO2 (M-ZO2PDZ1) (Mus musculus, UniProt Q9Z0U1); test: NMR titration; assay type: binding; settings: for Decrease of chemical shift change of R87 relative to wild-type Cln1-C: same concentration of wild-type Cln1-C, stated jointly for the two mutants
T1 sequence (Q9Z0U1 1-102): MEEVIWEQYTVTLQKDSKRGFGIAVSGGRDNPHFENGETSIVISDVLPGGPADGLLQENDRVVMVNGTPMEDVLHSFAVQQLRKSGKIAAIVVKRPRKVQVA
Method in brief: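 His-tag-cleaved mouse ZO2 PDZ1 from E. coli BL21(DE3), 15N-labelled in M9 medium, at 0.1 mM in pH 5.2 buffer (50mM phosphate, 50mM NaCl, 0.2mM EDTA). Unmodified peptides (>95% pure; 50 mM stock) were added stepwise up to 12:1 peptide:protein, with ≤10% total dilution. A 1H-15N HSQC was recorded at each point at 600 MHz and 298K. Composite shift = {[δHN]^2 + [0.17 δN]^2}^1/2.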

[2] = molecular target: PDZ1 domain of mouse ZO2 (M-ZO2PDZ1) (mouse) (UniProt Q9Z0U1); test: NMR titration
Sequence of PDZ1 domain of mouse ZO2 (M-ZO2PDZ1) (mouse) (Q9Z0U1 1-104): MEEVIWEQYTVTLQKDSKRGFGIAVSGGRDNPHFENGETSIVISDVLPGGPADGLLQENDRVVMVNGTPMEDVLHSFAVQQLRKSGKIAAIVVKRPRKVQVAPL

**Q.** With `C[C@H](NC(=O)[C@H](Cc1ccc(O)cc1)NC(=O)[C@H](CC(=O)O)NC(=O)[C@H](CCCCN)NC(=O)CNC(=O)[C@H](CO)NC(=O)[C@H](CO)NC(=O)[C@@H]1CCCN1)C(=O)O` [Cln1-C-YA] (H-PSSGKDYA-OH) as the molecule, how does the Kd [1] read?
**A.** The Kd was 500 ± 250 µM.

**Q.** How did the Kd [1] turn out when `CC[C@H](C)[C@H](N)C(=O)N[C@@H](CC(C)C)C(=O)N[C@@H](CCCNC(=N)N)C(=O)N[C@@H](CCCCN)C(=O)N[C@@H](CCCNC(=N)N)C(=O)N[C@@H](CCC(=O)O)C(=O)N[C@@H](Cc1ccc(O)cc1)C(=O)N[C@H](C(=O)O)C(C)C` [PMP22-YV] (H-ILRKREYV-OH) was run?
**A.** Its Kd is 150 ± 50 µM.

**Q.** How did the “Decrease of chemical shift change of R87 relative to wild-type Cln1-C” value [1] turn out when PSSGKDAA [Cln1-C-AA] was run?
**A.** Its value is 22 fold.

**Q.** PSSGKDVY [Cln1-C-VY] was tested. Which “Decrease of chemical shift change of R87 relative to wild-type Cln1-C” value [1] did it give?
**A.** The value was 22 fold.

**Q.** For “mutant PMP22 C-terminal peptide PMP22-M1 (ILRKREYV)”, which Kd [2] is on record?
**A.** Its Kd is 150 µM.
